A short description of assay [1]: Cytotoxicity against human CEM/ADR5000 by CCK-8 assay. Format: functional. A digest of the protocol: (§1)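 CCRF-CEM or P-glycoprotein-overexpressing CEM/ADR5000 leukemia cells in RPMI1640. CEM/ADR5000 maintained by treatment with 5000 ng/mL doxorubicin every other week for three days. Viability by CCK-8: reagent added, 3 h at 37 °C, absorbance 450 nm. IC50 from dose–response curves. At least two independent experiments, each with 6 parallel measurements (12 values per concentration), mean ± SEM.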
Background: Tetrazolium dyes change colour on reduction, which living cells bring about.

Assay [2] has as its system CCRF-CEM. As to the kind of experiment: Selectivity ratio of IC50 for human CEM/ADR5000 cells to IC50 for human CCRF-CEM cells. Format: functional.
Assay [3] deals with CCRF-CEM. As to the kind of experiment: Cytotoxicity against human CCRF-CEM cells by CCK-8 assay. Format: functional, cell-based. A digest of the protocol:
as §1

These results are taken from ChEMBL document CHEMBL2086346, “New artesunic acid homodimers: potent reversal agents of multidrug resistance in leukemia cells” (Bioorg Med Chem, 2012).

The structures appear in SMILES notation.

Broadly, the IC50 is the midpoint of a concentration-inhibition curve. A low value points to greater potency in that assay. Regarding `C[C@H]1[C@H](OC(=O)CCC(=O)NCCCNC(=O)CCC(=O)O[C@@H]2O[C@@H]3O[C@@]4(C)CC[C@H]5[C@H](C)CC[C@@H]([C@H]2C)[C@@]35OO4)O[C@@H]2O[C@@]3(C)CC[C@H]4[C@H](C)CC[C@@H]1[C@@]24OO3`, half-maximal inhibition in assay [1] (IC50) required 0.2 µM. Besides, the “Ratio IC50” value in assay [2] is recorded as 0.17.
`C[C@H]1[C@H](OC(=O)CCC(=O)NCC(O)CNC(=O)CCC(=O)O[C@@H]2O[C@@H]3O[C@@]4(C)CC[C@H]5[C@H](C)CC[C@@H]([C@H]2C)[C@@]35OO4)O[C@@H]2O[C@@]3(C)CC[C@H]4[C@H](C)CC[C@@H]1[C@@]24OO3` (some centres not stated): the IC50 in assay [3] was 2.16 µM; in assay [1], 1.21 µM. In addition, the “Ratio IC50” value in assay [2] is 0.56.
Regarding `C[C@H]1[C@H](OC(=O)CCC(=O)NCc2cccc(CNC(=O)CCC(=O)O[C@@H]3O[C@@H]4O[C@@]5(C)CC[C@H]6[C@H](C)CC[C@@H]([C@H]3C)[C@@]46OO5)c2)O[C@@H]2O[C@@]3(C)CC[C@H]4[C@H](C)CC[C@@H]1[C@@]24OO3`, the 50% inhibitory concentration (IC50) in assay [3] was determined as 1.6 µM; in assay [1], 1.51 µM. The “Ratio IC50” value in assay [2] came to 0.94.
For `C[C@H]1[C@H](OC(=O)CCC(=O)NCCCCCCCCNC(=O)CCC(=O)O[C@@H]2O[C@@H]3O[C@@]4(C)CC[C@H]5[C@H](C)CC[C@@H]([C@H]2C)[C@@]35OO4)O[C@@H]2O[C@@]3(C)CC[C@H]4[C@H](C)CC[C@@H]1[C@@]24OO3` the same measures were 2.94 µM, 3.04 µM and 1.03.
In the case of `C[C@@H]1CC[C@H]2[C@@H](C)C(=O)O[C@@H]3O[C@@]4(C)CC[C@@H]1[C@]32OO4` [ARTEMISININ], the “Ratio IC50” value in assay [2] was 0.73.
For the compound `C[C@H]1[C@H](OC(=O)CCC(=O)O)O[C@@H]2O[C@@]3(C)CC[C@H]4[C@H](C)CC[C@@H]1[C@@]24OO3` [ARTESUNATE], the IC50 in assay [1] is 1.2 µM. Moreover, the “Ratio IC50” value in assay [2] turned out to be 0.67.
Take `COc1cccc2c1C(=O)c1c(O)c3c(c(O)c1C2=O)C[C@@](O)(C(=O)CO)C[C@@H]3O[C@H]1C[C@H](N)[C@H](O)[C@H](C)O1` [DOXORUBICIN]: the IC50 in assay [3] was 0.037 µM; in assay [1] it was more than 5.2 µM. Further, the “Ratio IC50” value in assay [2] is given as more than 140.
